ChEMBL document CHEMBL1240422, “Design, synthesis and biological evaluation of 3,5-diaryl-isoxazoline/isoxazole-pyrrolobenzodiazepine conjugates as potential anticancer agents” (2010)
Activity calls are given as the source filed them. The calls are words filed in the database; no cut-off is given here.

Columns and labels:
CCRF-CEM = assay: Anticancer activity against human CCRF-CEM cells after 48 hrs by SRB assay; assay type: functional
HL-60(TB) = assay: Anticancer activity against human HL-60(TB) cells after 48 hrs by SRB assay; assay type: functional; details: HL-60, 48 h
K562 = assay: Anticancer activity against human K562 cells after 48 hrs by SRB assay; assay type: functional; details: K562, 48 h
MOLT-4 = assay: Anticancer activity against human MOLT4 cells after 48 hrs by SRB assay; assay type: functional; details: MOLT-4, 48 h
SR = assay: Anticancer activity against human SR cells after 48 hrs by SRB assay; assay type: functional
A549 = assay: Anticancer activity against human A549 cells after 48 hrs by SRB assay; assay type: functional; details: A549, 48 h
Summary of the method: (§1)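 Grown in RPMI 1640 with 10% FBS and 2 mM L-glutamine at 37 °C, 5% CO2. Seeded at densities set by doubling time, then preincubated 24 h. Continuous 48 h drug exposure at four concentrations (0.1, 1, 10, 100), triplicate wells. Fixed with cold TCA (final 10%) at 4 °C, 60 min. Stained with 0.4% SRB in 1% acetic acid, eluted with 10 mM Tris base, read at 540/690 nm. Percent growth versus control wells.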

EKVX = assay: Anticancer activity against human EKVX cells after 48 hrs by SRB assay; assay type: functional
NCI-H226 = assay: Anticancer activity against human NCI-H226 cells after 48 hrs by SRB assay; assay type: functional; details: NCI-H226, 48 h
NCI-H522 = assay: Anticancer activity against human NCI-H522 cells after 48 hrs by SRB assay; assay type: functional; details: NCI-H522, 48 h
HCC 2998 = assay: Anticancer activity against human HCC2998 cells after 48 hrs by SRB assay; assay type: functional; details: HCC 2998, 48 h
HCT-116 = assay: Anticancer activity against human HCT116 cells after 48 hrs by SRB assay; assay type: functional; details: HCT-116, 48 h
HCT-15 = assay: Anticancer activity against human HCT15 cells after 48 hrs by SRB assay; assay type: functional; details: HCT-15, 48 h
HT-29 = assay: Anticancer activity against human HT-29 cells after 48 hrs by SRB assay; assay type: functional; details: HT-29, 48 h
SW-620 = assay: Anticancer activity against human SW620 cells after 48 hrs by SRB assay; assay type: functional; details: SW-620, 48 h
SF-268 = assay: Anticancer activity against human SF268 cells after 48 hrs by SRB assay; assay type: functional; details: SF-268, 48 h
SNB-19 = assay: Anticancer activity against human SNB19 cells after 48 hrs by SRB assay; assay type: functional; details: SNB-19, 48 h
SNB-75 = assay: Anticancer activity against human SNB75 cells after 48 hrs by SRB assay; assay type: functional; details: SNB-75, 48 h
LOX IMVI = assay: Anticancer activity against human LOXIMVI cells after 48 hrs by SRB assay; assay type: functional
Malme-3M = assay: Anticancer activity against human MALME-3M cells after 48 hrs by SRB assay; assay type: functional
M14 = assay: Anticancer activity against human M14 cells after 48 hrs by SRB assay; assay type: functional; details: M14, 48 h
IGROV-1 = assay: Anticancer activity against human IGROV1 cells after 48 hrs by SRB assay; assay type: functional; details: IGROV-1, 48 h
OVCAR-3 = assay: Anticancer activity against human OVCAR-3 cells after 48 hrs by SRB assay; assay type: functional; details: OVCAR-3, 48 h
OVCAR-4 = assay: Anticancer activity against human OVCAR4 cells after 48 hrs by SRB assay; assay type: functional; details: OVCAR-4, 48 h
SK-OV-3 = assay: Anticancer activity against human SKOV3 cells after 48 hrs by SRB assay; assay type: functional; details: SK-OV-3, 48 h
CAKI-1 = assay: Anticancer activity against human Caki1 cells after 48 hrs by SRB assay; assay type: functional; details: CAKI-1, 48 h
RXF 393 = assay: Anticancer activity against human […] cells after 48 hrs by SRB assay; assay type: functional; details: RXF 393, 48 h
SN12C = assay: Anticancer activity against human SN12C cells after 48 hrs by SRB assay; assay type: functional
MDA-MB-435 = assay: Anticancer activity against human MDA-MB-435 cells after 48 hrs by SRB assay; assay type: functional; details: MDA-MB-435, 48 h
T47D = assay: Anticancer activity against human T47D cells after 48 hrs by SRB assay; assay type: functional
MDA-MB-468 = assay: Anticancer activity against human MDA-MB-468 cells after 48 hrs by SRB assay; assay type: functional; details: MDA-MB-468, 48 h
DU-145 = assay: Anticancer activity against human DU145 cells after 48 hrs by SRB assay; assay type: functional; details: DU-145, 48 h
PC-3 = assay: Anticancer activity against human PC3 cells after 48 hrs by SRB assay; assay type: functional; details: PC-3, 48 h; summary of the method: as §1
SK-MEL-28 = assay: Anticancer activity against human SK-MEL-28 cells after 48 hrs by SRB assay; assay type: functional; details: SK-MEL-28, 48 h
SK-MEL-5 = assay: Anticancer activity against human SK-MEL-5 cells after 48 hrs by SRB assay; assay type: functional; details: SK-MEL-5, 48 h
UACC-257 = assay: Anticancer activity against human UACC257 cells after 48 hrs by SRB assay; assay type: functional; details: UACC-257, 48 h
UACC-62 = assay: Anticancer activity against human UACC62 cells after 48 hrs by SRB assay; assay type: functional; details: UACC-62, 48 h
A-375 [1] = assay: Cell cycle arrest in human A375 cells assessed as accumulation at G0/G1 phase at 4 uM after 24 hrs using propidium iodide staining by FACS; assay type: functional
Summary of the method: (§2)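 Treated A375 cells (24 h) were harvested with trypsin-EDTA and fixed in ice-cold 70% ethanol (4 °C, 30 min). After a PBS wash, they were incubated with 1 mg/mL RNase A (37 °C, 30 min) and stained with propidium iodide solution containing trisodium citrate and Triton X-100. DNA content was measured by flow cytometry on 20,000 events. Controls were DMSO-treated.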

A-375 [2] = assay: Cell cycle arrest in human A375 cells assessed as accumulation at S phase at 4 uM after 24 hrs using propidium iodide staining by FACS; assay type: functional; summary of the method: as §2
A-375 [3] = assay: Cell cycle arrest in human A375 cells assessed as accumulation at G2/M phase at 4 uM after 24 hrs using propidium iodide staining by FACS; assay type: functional; summary of the method: as §2
A-375 [4] = assay: Induction of apoptosis in human A375 cells assessed as increase in PPAR protein level at 4 uM after 24 hrs by Western blotting; assay type: functional, cell-based
Summary of the method: (§3)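 A375 cells were treated for 24 h and lysed in ice-cold RIPA buffer (1% NP-40, 0.5% deoxycholate, 0.1% SDS, protease inhibitors). Protein was quantified by Bradford assay, and 30 µg/lane was run on 12% SDS-PAGE and transferred to PVDF. Membranes were blocked 2 h at RT in TBST with 5% blocker, incubated with primary antibody overnight at 4 °C, then with HRP secondary (1:2000, 1 h, RT). Detection was by chemiluminescence, with β-actin as loading control.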

A-375 [5] = assay: Induction of apoptosis in human A375 cells assessed as reduction in CDK2 protein level at 4 uM after 24 hrs by Western blotting; assay type: functional, cell-based; summary of the method: as §3

Compound: COc1ccc(C2=NOC(c3cc(OC)c(OC)c(OC)c3)C2)cc1OCCCCOc1cc2c(cc1OC)C(=O)N1CCC[C@H]1C=N2 (stereo partly specified)
- GI50 (CCRF-CEM): 160 nM
- GI50 (HL-60(TB)): 180 nM
- GI50 (K562): 120 nM
- GI50 (MOLT-4): 200 nM
- GI50 (SR): 140 nM
- GI50 (A549): 260 nM
- GI50 (EKVX): 460 nM
- GI50 (NCI-H226): 170 nM
- GI50 (NCI-H522): 120 nM
- GI50 (HCC 2998): 190 nM
- GI50 (HCT-116): 180 nM
- GI50 (HCT-15): 180 nM
- GI50 (HT-29): 360 nM
- GI50 (SW-620): 230 nM
- GI50 (SF-268): 340 nM
- GI50 (SNB-19): 340 nM
- GI50 (SNB-75): 320 nM
- GI50 (LOX IMVI): 220 nM
- GI50 (Malme-3M): 210 nM
- GI50 (M14): 180 nM
- GI50 (IGROV-1): 240 nM
- GI50 (OVCAR-3): 270 nM
- GI50 (OVCAR-4): 400 nM
- GI50 (SK-OV-3): 470 nM
- GI50 (CAKI-1): 250 nM
- GI50 (RXF 393): 210 nM
- GI50 (SN12C): 300 nM
- GI50 (MDA-MB-435): 170 nM
- GI50 (T47D): 280 nM
- GI50 (MDA-MB-468): 220 nM
- GI50 (DU-145): 580 nM
- GI50 (PC-3): 2480 nM
- GI50 (SK-MEL-28): 200 nM
- GI50 (SK-MEL-5): 160 nM
- GI50 (UACC-257): 270 nM
- GI50 (UACC-62): 160 nM
- Activity (A-375 [1]): 95.2%
- Activity (A-375 [2]): 3.52%
- Activity (A-375 [3]): 1.23%
- Activity (A-375 [4]): Active
- Activity (A-375 [5]): Active
